Measurements published in ChEMBL document CHEMBL1772938, “Optimization of 3-(phenylthio)quinolinium compounds against opportunistic fungal pathogens” (Eur J Med Chem, 2011).
Values after ≈ are worked out from the molar mass of the structure shown.

Key:
Cryptococcus neoformans [1] = test: Antimicrobial activity against Cryptococcus neoformans ATCC 90113 by CLSI method; type: functional
How it was run: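 C. neoformans in Sabouraud dextrose broth, inoculum per the 0.5 McFarland standard. Saline serial dilutions of DMSO samples were tested in duplicate, with a final top concentration of 20 μg/mL. OD 630 nm was read before and after incubation. IC50 was derived from % growth versus concentration. MIC was judged visually as the lowest concentration with no detectable growth. Amphotericin B served as the drug control.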

Aspergillus fumigatus [2] = test: Antimicrobial activity against Aspergillus fumigatus ATCC 90906 by CLSI method; type: functional
How it was run: (§1)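 Modified CLSI broth microdilution. DMSO stocks were serially diluted in saline and run in duplicate. Inoculum was set by the 0.5 McFarland standard in YM broth for MIC, or in RPMI-1640 + 5% Alamar Blue for IC50. The top final concentration was 20 μg/mL. Fluorescence (544ex/590em) was read before and after incubation. IC50 was taken from % growth versus concentration; MIC was read visually as no blue-to-pink change.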

Candida albicans [3] = test: Antimicrobial activity against Candida albicans ATCC 90028 by CLSI method; type: functional
How it was run: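 C. albicans inoculum was made to the 0.5 McFarland standard in Sabouraud dextrose broth or RPMI 1640. Samples came from DMSO stocks serially diluted in saline, in duplicate, starting at a final 20 μg/mL. Plates were read at OD 630 nm before and after incubation. IC50 came from the % growth versus concentration plot; MIC was the lowest concentration with no visible growth. Included: growth, solvent and blank controls, plus amphotericin B.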

[4] = Cytotoxicity against african green monkey Vero cells after 48 hrs by neutral red assay; type: cell-based; details: chlorocebus sabaeus, read-out: TC50
How it was run: (§2)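 VERO kidney cells were seeded at 25,000 cells/well and incubated 24 h. Samples were added up to 10 μg/mL and incubated a further 48 h. Viable cells were counted by neutral red uptake. IC50 came from growth-inhibition dose curves. Doxorubicin was the positive control and DMSO the vehicle control.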

Nakaseomyces glabratus [5] = test: Antimicrobial activity against Candida glabrata ATCC 90030 by CLSI method; type: functional
How it was run: (§3)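 Modified CLSI microdilution. DMSO samples were serially diluted in saline and tested in duplicate against inoculum adjusted by the 0.5 McFarland standard. The final test range started at 20 μg/mL. Plates were read before and after incubation. IC50 came from % growth versus concentration; MIC was the lowest concentration without visible growth. Growth, solvent, blank and amphotericin B controls were on each plate.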

[6] = Selectivity index, ratio of TC50 for african green monkey Vero cells to IC50 for Cryptococcus neoformans ATCC 90113; type: toxicity, cell-based; details: read-out: Selectivity Index
Nakaseomyces glabratus [7] = test: Antimicrobial activity against Candida glabrata ATCC 90030 by alamar blue assay; type: functional, organism-based
Pichia kudriavzevii [8] = test: Antimicrobial activity against Candida krusei ATCC 6258 by CLSI method; type: functional; how it was run: as §3
Candida albicans [9] = test: Antimicrobial activity against Candida albicans ATCC 90028 by alamar blue assay; type: functional, organism-based
Aspergillus fumigatus [10] = test: Antimicrobial activity against Aspergillus fumigatus ATCC 90906 by alamar blue assay; type: functional, organism-based; how it was run: as §1
Cryptococcus neoformans [11] = test: Antimicrobial activity against Cryptococcus neoformans ATCC 90113 by alamar blue assay; type: functional, organism-based
Vero = test: Cytotoxicity against african green monkey Vero cells at 10 ug/ml after 48 hrs by neutral red assay; type: cell-based; details: chlorocebus sabaeus; how it was run: as §2
Pichia kudriavzevii [12] = test: Antimicrobial activity against Candida krusei ATCC 6258 by alamar blue assay; type: functional, organism-based

Row | SMILES | MIC (Cryptococcus neoformans [1]) | MIC (Aspergillus fumigatus [2]) | MIC (Candida albicans [3]) | MIC (Nakaseomyces glabratus [5]) | MIC (Pichia kudriavzevii [8]) | MFC (Cryptococcus neoformans [1]) | MFC (Aspergillus fumigatus [2]) | MFC (Candida albicans [3]) | CC50 at 48 h [4] | MFC (Nakaseomyces glabratus [5]) | selectivity ratio [6] | IC50 (Nakaseomyces glabratus [7]) | MFC (Pichia kudriavzevii [8]) | IC50 (Candida albicans [9]) | IC50 (Aspergillus fumigatus [10]) | IC50 (Cryptococcus neoformans [11]) | Activity (Vero) | IC50 (Pichia kudriavzevii [12])
1 | [I-].c1ccc(CCCCC[n+]2cc(Sc3ccccc3)cc3ccccc32)cc1 | 5 µg/mL | 1.3 µg/mL | 10 µg/mL |  |  | > 20 µg/mL | > 20 µg/mL | > 20 µg/mL |  |  |  |  |  |  |  |  |  | 
2 | Fc1ccccc1Sc1cc2ccccc2[n+](CCCCCc2ccccc2)c1.[I-] | 20 µg/mL | 20 µg/mL | > 20 µg/mL |  |  | > 20 µg/mL | > 20 µg/mL | > 20 µg/mL |  |  |  |  |  | > 20 µg/mL | 9 µg/mL | 9.5 µg/mL | Non-toxic | 
3 | COc1ccccc1Sc1cc2ccccc2[n+](CCCCCc2ccccc2)c1.[I-] | > 20 µg/mL | > 20 µg/mL | > 20 µg/mL |  |  | > 20 µg/mL | > 20 µg/mL | > 20 µg/mL | 4.3 µg/mL |  |  |  |  | > 20 µg/mL | 8 µg/mL | 15 µg/mL |  | 
4 | COc1cccc(Sc2cc3ccccc3[n+](CCCCCc3ccccc3)c2)c1.[I-] | 20 µg/mL | 5 µg/mL | > 20 µg/mL |  |  | > 20 µg/mL | > 20 µg/mL | > 20 µg/mL | > 10 µg/mL |  |  |  |  | > 20 µg/mL | 3.5 µg/mL | 10 µg/mL |  | 
5 | COc1ccc(Sc2cc3ccccc3[n+](CCCCCc3ccccc3)c2)cc1.[I-] | 20 µg/mL | 20 µg/mL | > 20 µg/mL |  |  | < 20 µg/mL | > 20 µg/mL | > 20 µg/mL | 10 µg/mL |  |  |  |  | > 20 µg/mL | 4.5 µg/mL | 15 µg/mL |  | 
6 | Brc1ccccc1Sc1cc2ccccc2[n+](CCCCCc2ccccc2)c1.[I-] | 5 µg/mL | 2.5 µg/mL | 20 µg/mL |  |  | 20 µg/mL | > 20 µg/mL | > 20 µg/mL | 10 µg/mL |  |  |  |  | 10 µg/mL | 1 µg/mL | 3 µg/mL |  | 
7 | Brc1cccc(Sc2cc3ccccc3[n+](CCCCCc3ccccc3)c2)c1.[I-] | 5 µg/mL | 10 µg/mL | 20 µg/mL |  |  | 10 µg/mL | > 20 µg/mL | > 20 µg/mL | > 10 µg/mL |  |  |  |  | 10 µg/mL | 2.5 µg/mL | 2 µg/mL |  | 
8 | FC(F)(F)c1ccc(Sc2cc3ccccc3[n+](CCCCCc3ccccc3)c2)cc1.[I-] | 5 µg/mL | > 20 µg/mL | 20 µg/mL |  |  | 10 µg/mL | > 20 µg/mL | > 20 µg/mL | 10 µg/mL |  |  |  |  | 11 µg/mL | 15 µg/mL | 2.7 µg/mL |  | 
9 | Cc1cccc(Sc2cc3ccccc3[n+](CCCCCc3ccccc3)c2)c1.[I-] | 2.5 µg/mL | > 20 µg/mL | > 20 µg/mL |  |  | 20 µg/mL | > 20 µg/mL | > 20 µg/mL | 8.8 µg/mL |  |  |  |  | > 20 µg/mL | 20 µg/mL | 1.4 µg/mL |  | 
10 | Cc1ccc(Sc2cc3ccccc3[n+](CCCCCc3ccccc3)c2)cc1.[I-] | 2.5 µg/mL | > 20 µg/mL | > 20 µg/mL |  |  | 5 µg/mL | > 20 µg/mL | > 20 µg/mL | 4.2 µg/mL |  |  |  |  | > 20 µg/mL | 16 µg/mL | 1.2 µg/mL |  | 
11 | N#Cc1ccccc1Sc1cc2ccccc2[n+](CCCCCC2CCCCC2)c1.[I-] | 1.3 µg/mL | 19 µg/mL | 10 µg/mL | 20 µg/mL | 2.5 µg/mL | 10 µg/mL | 20 µg/mL | 10 µg/mL | 10 µg/mL | 20 µg/mL | 9.1 | 12 µg/mL | 5 µg/mL | 3.3 µg/mL | 5 µg/mL | 1.1 µg/mL |  | 0.7 µg/mL
12 | Oc1ccccc1Sc1cc2ccccc2[n+](CCCCCC2CCCCC2)c1.[I-] | 1.3 µg/mL | 10 µg/mL | 10 µg/mL | 20 µg/mL | 10 µg/mL | 1.3 µg/mL | > 20 µg/mL | 20 µg/mL | 9.3 µg/mL | > 20 µg/mL | 9.3 | 12 µg/mL | 10 µg/mL | 4.7 µg/mL | 3.9 µg/mL | 1 µg/mL |  | 4.4 µg/mL
13 | C[C@@H]1[C@H](O)[C@@H](C)/C=C/C=C/C=C/C=C/C=C/C=C/C=C/[C@H](O[C@@H]2O[C@H](C)[C@@H](O)[C@H](N)[C@@H]2O)C[C@@H]2O[C@](O)(C[C@@H](O)C[C@@H](O)[C@H](O)CC[C@@H](O)C[C@@H](O)CC(=O)O[C@H]1C)C[C@H](O)[C@H]2C(=O)O [AMPHOTERICIN B] | 1.3 µg/mL (≈ 1.41 µM) | 1.3 µg/mL (≈ 1.41 µM) | 1.3 µg/mL (≈ 1.41 µM) | 1.3 µg/mL (≈ 1.41 µM) | 2.5 µg/mL (≈ 2.71 µM) | 5 µg/mL (≈ 5.41 µM) | 5 µg/mL (≈ 5.41 µM) | 1.3 µg/mL (≈ 1.41 µM) | 6.5 µg/mL (≈ 7.03 µM) | 2.5 µg/mL (≈ 2.71 µM) | 14 | 0.6 µg/mL (≈ 0.649 µM) | 2.5 µg/mL (≈ 2.71 µM) |  |  |  |  | 0.9 µg/mL (≈ 0.974 µM)

Now from value to compound, other results behind:

Row | MIC (Cryptococcus neoformans [1]) | MIC (Aspergillus fumigatus [2]) | MIC (Candida albicans [3]) | MIC (Nakaseomyces glabratus [5]) | MIC (Pichia kudriavzevii [8]) | SMILES | MFC (Cryptococcus neoformans [1]) | MFC (Aspergillus fumigatus [2]) | MFC (Candida albicans [3]) | CC50 at 48 h [4] | MFC (Nakaseomyces glabratus [5]) | selectivity ratio [6] | IC50 (Nakaseomyces glabratus [7]) | MFC (Pichia kudriavzevii [8]) | IC50 (Candida albicans [9]) | IC50 (Aspergillus fumigatus [10]) | IC50 (Cryptococcus neoformans [11]) | Activity (Vero) | IC50 (Pichia kudriavzevii [12])
14 | 1.3 µg/mL | 10 µg/mL | 5 µg/mL | 20 µg/mL | 1.3 µg/mL | [I-].c1ccc(Sc2cc3ccccc3[n+](CCCCCC3CCCCC3)c2)cc1 | 2.5 µg/mL | > 20 µg/mL | 10 µg/mL | 4.6 µg/mL | 20 µg/mL | 9.2 | 15 µg/mL | 2.5 µg/mL |  |  |  |  | 
15 | 0.6 µg/mL | 10 µg/mL | 5 µg/mL | 20 µg/mL | 0.6 µg/mL | Fc1cccc(Sc2cc3ccccc3[n+](CCCCCC3CCCCC3)c2)c1.[I-] | 2.5 µg/mL | 20 µg/mL | 10 µg/mL | 6.6 µg/mL | 20 µg/mL | 13 | 12 µg/mL | 1.3 µg/mL | 2.7 µg/mL | 5.3 µg/mL | 0.5 µg/mL |  | 0.3 µg/mL
16 | 0.6 µg/mL | 10 µg/mL | 5 µg/mL | 20 µg/mL | 1.3 µg/mL | COc1cccc(Sc2cc3ccccc3[n+](CCCCCC3CCCCC3)c2)c1.[I-] | 2.5 µg/mL | 20 µg/mL | 10 µg/mL | 4.5 µg/mL | > 20 µg/mL | 11 | 16 µg/mL | 1.3 µg/mL | 2.7 µg/mL | 5.5 µg/mL | 0.4 µg/mL |  | 0.6 µg/mL
17 | 0.6 µg/mL | 2.5 µg/mL | 2.5 µg/mL | 5 µg/mL | 0.6 µg/mL | Brc1ccccc1Sc1cc2ccccc2[n+](CCCCCC2CCCCC2)c1.[I-] | 1.3 µg/mL | 20 µg/mL | 2.5 µg/mL | 9.7 µg/mL | 10 µg/mL | 32 | 3.2 µg/mL | 1.3 µg/mL | 1.4 µg/mL | 2 µg/mL | 0.3 µg/mL |  | 0.3 µg/mL
18 | 0.6 µg/mL | 10 µg/mL | 5 µg/mL | 20 µg/mL | 1.3 µg/mL | Cc1ccccc1Sc1cc2ccccc2[n+](CCCCCC2CCCCC2)c1.[I-] | 1.3 µg/mL | > 20 µg/mL | 10 µg/mL | 4 µg/mL | 20 µg/mL | 13 | 13 µg/mL | 1.3 µg/mL | 1.7 µg/mL | 4.8 µg/mL | 0.3 µg/mL |  | 0.6 µg/mL
19 | 0.3 µg/mL | 5 µg/mL | 2.5 µg/mL | 10 µg/mL | 0.6 µg/mL | Cc1cccc(Sc2cc3ccccc3[n+](CCCCCC3CCCCC3)c2)c1.[I-] | 0.4 µg/mL | 5 µg/mL | 5 µg/mL | 3.7 µg/mL | 10 µg/mL | 19 | 5.5 µg/mL | 1.3 µg/mL | 1.4 µg/mL | 3.5 µg/mL | 0.2 µg/mL |  | 0.4 µg/mL
20 | 0.3 µg/mL | 5 µg/mL | 2.5 µg/mL | 10 µg/mL | 0.6 µg/mL | Cc1ccc(Sc2cc3ccccc3[n+](CCCCCC3CCCCC3)c2)cc1.[I-] | 1.3 µg/mL | 5 µg/mL | 5 µg/mL | 2.8 µg/mL | 10 µg/mL | 14 | 5.5 µg/mL | 1.3 µg/mL | 1.3 µg/mL | 2.7 µg/mL | 0.2 µg/mL |  | 0.5 µg/mL
